The species entered for experiment [1] is Homo sapiens. The experiment can be described thus: Selectivity, ratio of Ke for human delta opioid receptor to ratio of Ke for human kappa opioid receptor. Summed up:
(§1)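 Agonist-stimulated [³⁵S]GTPγS binding in CHO cells overexpressing the human receptor, stimulated by DAMGO (μ), DPDPE (δ) or U69,593 (κ). Agonist concentration–response curves were run with or without a fixed test concentration, using at least two test concentrations. Ke = [L]/(DR − 1) was calculated only when the agonist EC₅₀ shifted at least 4-fold. Values are mean ± SE from at least three experiments, and selectivity comes from the Ke values.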

In experiment [2] the target is Mu-type opioid receptor (Homo sapiens) (UniProt P35372). The experiment can be described thus: Antagonist activity at human mu opioid receptor expressed CHO cells assessed as inhibition of [35S]-GTP[gammaS] binding at 10 uM. In kind it is cell-based. Summed up:
(§2)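 Antagonism of [³⁵S]GTPγS binding stimulated by DAMGO (μ), DPDPE (δ) or U69,593 (κ) in CHO cells expressing the human receptor, tested at 10 μM.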

Experiment [3] has as its target Kappa-type opioid receptor (Homo sapiens) (UniProt P41145). The experiment can be described thus: Antagonist activity at human kappa opioid receptor expressed CHO cells assessed as inhibition of [35S]-GTP[gammaS] binding at 10 uM. Format: functional, cell-based. The procedure, abridged:
as §2
(GTPγS is a poorly hydrolysed GTP analogue; its binding reports G protein activation.)

Experiment [4] is filed under the species Homo sapiens. The experiment can be described thus: Selectivity, ratio of Ke for human mu opioid receptor to ratio of Ke for human kappa opioid receptor. Summed up:
as §1

Experiment [5] deals with Delta-type opioid receptor (Homo sapiens) (UniProt P41143). The experiment can be described thus: Agonist activity at human delta opioid receptor expressed CHO cells assessed as inhibition of [35S]-GTP[gammaS] binding. In kind it is functional, cell-based. The procedure, abridged: (§3)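 Agonist concentration–response in a [³⁵S]GTPγS binding assay at human δ receptor in CHO cells, using eight concentrations chosen to define the upper and lower asymptotes. EC₅₀ and Emax were calculated, with Emax given as a percentage of the maximum for DPDPE run on the same plate. Values are mean ± SE from at least three independent experiments.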
Delta-type opioid receptor (Homo sapiens), sequence (P41143 whole entry): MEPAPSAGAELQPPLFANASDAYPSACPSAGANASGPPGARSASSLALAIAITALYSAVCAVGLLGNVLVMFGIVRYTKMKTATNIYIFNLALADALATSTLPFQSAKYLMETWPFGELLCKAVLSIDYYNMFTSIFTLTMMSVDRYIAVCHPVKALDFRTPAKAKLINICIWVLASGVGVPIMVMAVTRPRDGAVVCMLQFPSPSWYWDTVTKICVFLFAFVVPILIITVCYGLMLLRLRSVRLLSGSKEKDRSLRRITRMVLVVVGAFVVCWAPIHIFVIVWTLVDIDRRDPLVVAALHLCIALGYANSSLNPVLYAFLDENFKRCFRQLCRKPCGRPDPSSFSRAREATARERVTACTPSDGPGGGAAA

The target is the same in experiment [6]. Description: Agonist activity at human delta opioid receptor expressed CHO cells assessed as inhibition of [35S]-GTP[gammaS] binding relative to DPDPE maximal response. Format: functional, cell-based. Summed up:
as §3

For experiment [7], the species on record is Mus musculus. The experiment can be described thus: Analgesic activity in mouse assessed as antagonism of morphine-induced antinociception by writhing test. In kind it is functional. (Writhing tests count abdominal constrictions after an irritant is injected.)
Experiment [8] has as its target Delta-type opioid receptor (Homo sapiens) (UniProt P41143). The experiment can be described thus: Antagonist activity at human delta opioid receptor expressed CHO cells assessed as inhibition of [35S]-GTP[gammaS] binding at 10 uM. In kind it is functional, cell-based. The procedure, abridged:
as §2

For experiment [9] the target is unchanged. Description: Agonist activity at human delta opioid receptor expressed CHO cells assessed as inhibition of [35S]-GTP[gammaS] binding at 10 uM. In kind it is functional, cell-based. The procedure, abridged:
(§4)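 Single-point screen at 10 μM for intrinsic agonist activity in a [³⁵S]GTPγS binding assay, using membranes from CHO cells overexpressing the human μ, κ or δ opioid receptor.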

The target of experiment [10] is Mu-type opioid receptor (Homo sapiens) (UniProt P35372). Description: Agonist activity at human mu opioid receptor expressed CHO cells assessed as inhibition of [35S]-GTP[gammaS] binding at 10 uM. Format: cell-based. The procedure, abridged: as §4
Mu-type opioid receptor (Homo sapiens), sequence (P35372 whole entry): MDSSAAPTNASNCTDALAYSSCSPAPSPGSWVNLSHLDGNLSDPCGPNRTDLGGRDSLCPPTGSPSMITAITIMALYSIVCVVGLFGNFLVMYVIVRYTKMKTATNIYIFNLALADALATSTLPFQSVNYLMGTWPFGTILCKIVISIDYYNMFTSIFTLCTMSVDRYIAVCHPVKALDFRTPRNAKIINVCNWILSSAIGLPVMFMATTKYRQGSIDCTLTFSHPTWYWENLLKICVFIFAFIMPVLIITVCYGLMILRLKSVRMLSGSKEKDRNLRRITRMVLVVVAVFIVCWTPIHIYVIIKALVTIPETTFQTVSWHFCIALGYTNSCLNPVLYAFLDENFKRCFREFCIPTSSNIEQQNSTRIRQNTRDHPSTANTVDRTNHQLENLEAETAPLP
Experiment [11] addresses Kappa-type opioid receptor (Homo sapiens) (UniProt P41145). Description: Agonist activity at human kappa opioid receptor expressed CHO cells assessed as inhibition of [35S]-GTP[gammaS] binding at 10 uM. In kind it is functional, cell-based. Summed up:
as §4

Experiment [12] is filed under the species Mus musculus. The experiment can be described thus: Analgesic activity in mouse assessed as antagonism of U50488-induced antinociception by writhing test. In kind it is functional.

Active and inactive are the calls of the source. The rule behind the calls is not given here.

Kappa-type opioid receptor (Homo sapiens), sequence (P41145 whole entry): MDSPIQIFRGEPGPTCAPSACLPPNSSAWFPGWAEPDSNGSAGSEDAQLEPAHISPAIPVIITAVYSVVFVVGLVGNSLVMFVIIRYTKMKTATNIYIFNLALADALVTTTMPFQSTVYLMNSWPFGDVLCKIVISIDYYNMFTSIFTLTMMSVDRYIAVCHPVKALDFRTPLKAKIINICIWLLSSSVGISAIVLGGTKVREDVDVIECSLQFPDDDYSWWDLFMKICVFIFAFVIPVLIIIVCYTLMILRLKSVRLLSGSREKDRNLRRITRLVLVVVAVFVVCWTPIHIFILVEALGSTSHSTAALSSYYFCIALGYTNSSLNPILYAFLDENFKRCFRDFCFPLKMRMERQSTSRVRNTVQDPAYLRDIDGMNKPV

With `Oc1cccc(C2CCN(CCCc3ccccc3)CC2)c1`, the Ratio Ke came out at 72 in [1] and 13 in [4]. Besides, the result in experiment [2] and in experiment [3] was inactive.

Consider `CN1CCC(C)(c2cccc(O)c2)CC1`, for which the figures for the ED50 in [5] and in experiment [7] (Mus musculus) were 8.3 µM and 3.4 mg/kg, respectively. The Emax (in general, the size of the effect at its maximum, as opposed to the concentration needed) in experiment [6] was determined as 64%.

For the compound `CC1CN(C)CCC1c1cccc(O)c1` (configuration not stated), in experiment [8], the result was inactive.

`CN1CCN(c2cccc(O)c2)CC1`: the outcome in experiment [9], in experiment [3], in experiment [10] and in experiment [11] was inactive.

Regarding `Oc1cccc(N2CCN(CCCc3ccccc3)CC2)c1`, the result in [9], in [10] and in experiment [11] was inactive.

For `C[C@H]1CN(CCCc2ccccc2)CCN1c1cccc(O)c1`, the outcome in [9], in experiment [10] and in experiment [11] was inactive.

Turning to `C[C@H]1CN(CCCc2ccccc2)CC[C@@]1(C)c1cccc(O)c1`, the AD50 in [7] was 0.28 mg/kg.

As for `CC1(c2cccc(O)c2)CCN(CCCc2ccccc2)CC1`, the outcome in [2] and in [3] was inactive.

As for `CC1CN(CCCc2ccccc2)CCC1c1cccc(O)c1` (configuration not stated), the result in [2] and in experiment [3] was inactive.

Consider `CN1CCC(c2cccc(O)c2)CC1`, for which the outcome in [8], in experiment [9], in [2], in experiment [10] and in experiment [11] was inactive.

Turning to `C[C@H]1CN(C)CC[C@@]1(C)c1cccc(O)c1`, the result in experiment [9], in experiment [10] and in experiment [11] was inactive. Moreover, the values for the AD50 in [12] and in experiment [7] were over 5 mg/kg and 0.74 mg/kg, respectively.

On to `C[C@H]1CN(C)CCN1c1cccc(O)c1`, for which the outcome in experiment [8], in experiment [9], in experiment [10] and in experiment [11] was inactive.

Source of the values: ChEMBL document CHEMBL3232748, “Effect of the 3- and 4-methyl groups on the opioid receptor properties of N-substituted trans-3,4-dimethyl-4-(3-hydroxyphenyl)piperidines” (2014).
